Assay outcomes deposited in PubChem BioAssay by several laboratories.
GASC-1 inh: inhibitors of GASC-1 histone demethylase, primary screen, biochemical, fluorescence, DELFIA europium; Lysine-specific demethylase 4C (Homo sapiens), Q9H3R0; GST-JMJD2C(1-420) H3K9me3 demethylation; inhibition, % at 2.35 µM; 0.069% of 330,000 active; AID 2099, 2009;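 active = more than half of a compound's replicate wells show inhibition beyond 50%, single wells judged on their own value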;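 also: signal counts dimethyl H3K9 product captured on neutravidin plate; 0% = median of DMSO wells and 100% = 0.3 times that DMSO median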
GRIN3A LBD mod: binders of NR3A ligand-binding domain, primary screen, biophysical, differential scanning fluorimetry, uHTS; Tm shift relative to glycine control, % at 25 µM; 2.5% of 340,000 active; Glutamate receptor ionotropic, NMDA 3A (GRIN3A) ligand-binding domain; NR3A LBD differential scanning fluorimetry, Tm shift; 0% = protein alone, 100% = glycine-bound protein;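 active = melting temperature shift of at least 10% of the positive control shift, at one fixed dose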
GC-B act: human GC-B receptor activators, primary screen, HEK293 GC-B cells, cGMP TR-FRET, EC30 CNP; 0% at EC30 CNP, 100% saturating CNP; AID 1920062, 2024; activation, % at 10 µM; Atrial natriuretic peptide receptor 2 (Homo sapiens), P20594; 0.11% of 370,000 active;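 active = activation at 10 µM reaching about 35% in either raw or pattern-adjusted values, limit read from the data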
Lipid droplet: inhibitors of hepatocyte lipid droplet formation, primary screen, imaging, high-throughput imaging, BODIPY stain; AML12 mouse hepatocytes, oleate lipid droplets; inhibition, % at 6.5 µM; 0.4% of 240,000 active;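 active = lipid droplet intensity inhibited by at least 50%, with more than 500 cells counted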
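Assay system: AML12 hepatocytes (mouse) / Also added: 100 µM oleic acid challenge / Times: overnight treatment with compound plus oleate / Detection: high-content imaging of BODIPY-stained droplets and DAPI nuclei / Evaluation: % inhibition of lipid droplet signal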
aDG glyco act: activators of alpha-DG glycosylation, primary screen, uHTS, Pro5-aDG cells, AlphaScreen; activation, % at 10 µM; alpha-DG glycosylation AlphaScreen (IIH6); 0% Pro5, 100% B10-LARGE cell signal; AID 624168, 2012; 0.22% of 360,000 active;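 active = activation of at least 8% versus controls, or a plate z-score of at least 8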;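 also: Pro5 are CHO cells carrying HIG-tagged alpha-DG that lacks glycosylation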
GC-A act: GC-A stimulated cGMP production enhancers – HEK293 GC-A cells, cGMP TR-FRET, EC30 ANP, primary screen. Atrial natriuretic peptide receptor 1 (Homo sapiens), P16066. 0% at EC30 ANP, 100% saturating ANP. activation, % at 10 µM. 0.14% of 370,000 active; in the data active = activation above about 40%
Target sequence (P16066 whole entry, looked up): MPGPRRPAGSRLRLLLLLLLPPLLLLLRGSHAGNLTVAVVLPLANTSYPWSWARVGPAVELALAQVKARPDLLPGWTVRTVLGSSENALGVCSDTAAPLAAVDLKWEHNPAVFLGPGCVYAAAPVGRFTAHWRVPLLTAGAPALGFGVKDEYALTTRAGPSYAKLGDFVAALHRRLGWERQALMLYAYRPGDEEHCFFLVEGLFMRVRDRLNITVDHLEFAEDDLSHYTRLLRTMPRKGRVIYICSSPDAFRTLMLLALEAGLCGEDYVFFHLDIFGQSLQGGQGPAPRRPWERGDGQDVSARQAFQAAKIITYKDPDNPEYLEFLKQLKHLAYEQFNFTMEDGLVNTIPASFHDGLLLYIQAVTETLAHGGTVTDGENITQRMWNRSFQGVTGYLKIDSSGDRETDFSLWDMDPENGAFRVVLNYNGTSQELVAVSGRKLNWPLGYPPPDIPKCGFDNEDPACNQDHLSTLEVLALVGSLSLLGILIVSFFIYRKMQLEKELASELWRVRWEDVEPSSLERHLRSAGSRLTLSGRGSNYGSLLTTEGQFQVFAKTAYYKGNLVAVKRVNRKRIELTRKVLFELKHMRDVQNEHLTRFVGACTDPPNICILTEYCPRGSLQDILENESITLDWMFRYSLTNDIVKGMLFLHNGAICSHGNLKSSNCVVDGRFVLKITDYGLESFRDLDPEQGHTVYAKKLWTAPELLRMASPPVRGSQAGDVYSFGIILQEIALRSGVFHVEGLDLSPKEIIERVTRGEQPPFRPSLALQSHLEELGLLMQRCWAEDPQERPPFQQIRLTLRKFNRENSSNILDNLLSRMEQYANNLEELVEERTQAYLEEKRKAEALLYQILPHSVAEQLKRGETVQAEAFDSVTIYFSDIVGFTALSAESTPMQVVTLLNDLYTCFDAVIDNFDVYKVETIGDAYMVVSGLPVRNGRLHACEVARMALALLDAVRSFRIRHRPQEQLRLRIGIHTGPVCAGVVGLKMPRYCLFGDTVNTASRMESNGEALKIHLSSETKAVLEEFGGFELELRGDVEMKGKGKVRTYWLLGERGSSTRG
An asterisk follows results filed as active; u = inconclusive; x = no result shown. An excerpt weighted towards active compounds, which were near 3% of everything screened.

SMILES | GASC-1 inh | GRIN3A LBD mod | GC-B act | Lipid droplet | aDG glyco act | GC-A act
COc1ccc(-n2c(SC/C=C/c3ccccc3)nnc2-c2cccs2)cc1 | x | x | -5.1 | x | x | -15.8
COC(=O)[C@]1(C#N)CC(=O)N(CC(C)C)[C@@H]1c1ccccc1 | x | x | 7.2 | x | x | -2.2
COC(=O)[C@]12C[C@H](CC(=O)N3CCN(C(=O)C4CC4)CC3)C(=O)N(CCC3=CCCCC3)C1=C[C@H](C1CCCC1)O[C@@H]2C | x | x | -8.6 | x | x | -1.9
CCN1CCN(C2=C(NS(=O)(=O)c3ccccc3)C(=O)c3ccccc3C2=O)CC1 | -19.4 | 2.0 | 4.0 | -10.1 | 1.8 | -7.0
COc1cccc(OC)c1C(=O)Nc1nc(COc2ccccc2)cs1 | 2.7 | 22.6* | 0.1 | -8.1 | 0.9 | 2.1
CCC(C)NC(=O)Cn1cnc2sc(C)c(S(=O)(=O)N3CCN(c4ncccn4)CC3)c2c1=O (stereo not drawn) | 17.4 | 14.3* | 3.7 | -0.1 | -0.2 | -1.6
COC(=O)[C@]12C[C@H](CC(=O)N3CCN(C(=O)C4CC4)CC3)C(=O)N(Cc3ccco3)C1=C[C@H](COCc1ccccc1)O[C@@H]2C | x | x | -0.7 | x | x | 1.4
O=C(N/N=C/c1ccc(-c2cccc([N+](=O)[O-])c2)o1)c1cccs1 | -23.7 | 14.1* | 1.5 | 16.5 | -0.1 | 8.6
Cc1ccn2cc(-c3ccc(O)c(O)c3)nc2c1 | 21.1 | -0.9 | -2.9 | -19.1 | 0.0 | -5.4
O=C(CCSc1ccccc1)NCC1CCCO1 (stereo not drawn) | -1.2 | 17.4* | 3.0 | -7.4 | 0.0 | 1.9
N#C/C(=C\c1ccccc1[N+](=O)[O-])c1nc(C2CC2)cs1 | 7.6 | 15.8* | -5.0 | -27.4 | 0.0 | -4.9
COc1ccc(CC2(C)OC(c3ccncc3)=NN2C(C)=O)cc1 (stereo not drawn) | 7.2 | -0.8 | -2.2 | 4.2 | -0.4 | 0.0
CCC(=O)Nc1nnc(SCC(=O)Nc2ccc3c(c2)OCO3)s1 | -2.4 | 27.8* | -4.0 | 5.1 | 0.4 | -5.0
c1ccc(-c2noc(-c3ccccc3-c3ccccc3)n2)cc1 | 10.4 | 13.1* | -4.5 | -6.5 | 0.5 | 2.9
O=C1/C(=C/c2ccc(O)c(O)c2)SC(=S)N1Nc1ccccc1 | 7.6 | 16.4* | x | 27.1 | -0.6 | x
CC(=O)Nc1ccc(NC(=O)C(C)OC(=O)CCN=C2NS(=O)(=O)c3ccccc32)cc1 (stereo not drawn) | 0.1 | 0.2 | 0.1 | -10.4 | -0.2 | 2.2
COc1cc(/C=N/n2cnc3c(sc4nc(C)cc(C)c43)c2=O)ccc1O | 6.0 | 26.3* | x | -0.9 | x | x
CCCCCc1ccc(NC(=O)OCCCN2CCC3(CCC(c4ccccc4)CC3)C2=O)cc1 (stereo not drawn) | x | x | -6.6 | x | x | -3.4
COc1ccc(CC2(C)OC(c3ccc(Cl)cc3)=NN2C(C)=O)cc1 (stereo not drawn) | -45.8 | 13.4* | -16.4 | 11.5 | 0.1 | -4.9
COc1ccc(CN2C(=O)c3ccccc3C(/C=N\OCc3ccc(F)cc3)C2=O)cc1 (stereo not drawn) | 2.4 | 6.2 | 7.2 | x | -0.2 | -0.2
Cc1ccc(NC(=S)NNC(=S)Nc2ccc(C)cc2C)cc1 | -10.6 | 11.3* | -1.5 | u | -0.1 | -3.2
O=C(NNc1ccccc1Br)C(O)(c1cccc(C(F)(F)F)c1)c1cccc(C(F)(F)F)c1 | 4.7 | 31.9* | -2.4 | 4.5 | 2.3 | -5.3
C=CCOC(=O)C1=C(C)NC(SCC(=O)Nc2ccc(C)c(Cl)c2)=C(C#N)C1c1ccco1 (stereo not drawn) | -10.2 | 19.7* | 0.1 | x | 1.6 | -0.7
O=C(N1CCCC1)C12CC3CC(CC(C3)C1)C2 | 17.5 | -0.7 | 7.5 | -0.1 | 0.1 | 4.3
COC(=O)[C@]12C[C@H](CC(=O)N3CCCCC3)C(=O)N(Cc3ccccc3)C1=C[C@H](C(C)C)O[C@@H]2C1CC1 | x | x | -1.5 | x | x | -2.5
SMILES | GASC-1 inh | GRIN3A LBD mod | GC-B act | Lipid droplet | aDG glyco act | GC-A act
CCOC(=O)N1CCN(C(C(=O)NC2CCCC2)c2cccc(OC)c2OC)CC1 (stereo not drawn) | x | x | -8.2 | x | 0.2 | 0.1
CCC(=O)Nc1nnc(SCC(=O)Nc2ccc3c(c2)OCCO3)s1 | -10.9 | 0.7 | 1.2 | -13.6 | -0.3 | 0.2
COc1ccc(-c2csc(NC(=O)c3ccccc3NS(=O)(=O)c3ccc(F)c(F)c3)n2)cc1 | 23.0 | 16.2* | 3.3 | -22.6 | -0.2 | 7.9
CN(C(=O)c1cccc(NC(=O)Cc2ccc(NC(=O)C3CCN(S(=O)(=O)c4cccc([N+](=O)[O-])c4)CC3)cc2)c1)C1CCCCC1 | x | 7.2 | 4.6 | x | 0.3 | -3.0
Cc1nc(N/N=C/c2ccc(O)cc2)c2cnn(-c3ccccc3)c2n1 | -5.1 | 11.9* | -11.9 | 1.1 | -0.5 | -1.7
Cc1cc(-c2n[nH]c(=S)n2N=Cc2cc(Br)ccc2F)n[nH]1 | x | x | -2.3 | x | x | 2.2
OC1(c2cccc(F)c2)CCN(Cc2ccncc2)CC1 | 68.7* | -0.8 | 1.3 | x | -0.1 | 3.0
O=C(Nc1nc2c(Cl)c(Cl)ccc2s1)C1CC1 | -485.9 | -2.7 | -4.4 | -3.3 | 0.8 | 57.1*
O=C(CCCCCN1C(=O)CCC1=O)Nc1ccc(Br)cc1F | 2.5 | 11.4* | 2.6 | 9.9 | 0.0 | 0.3
COc1ccc2[nH]c(C(=O)N/N=C/c3ccc(O)cc3O)cc2c1 | -4.4 | 13.3* | -14.8 | -177.3 | 0.1 | -27.3
CCn1c2ccccc2c2cc(/C=N/NC(=O)c3cc(O)cc(O)c3)ccc21 | 1.1 | 21.0* | -3.8 | 28.4 | 0.1 | -15.3
O=C(Cc1ccc(Cl)cc1)Nc1cccc(C(=O)Nc2ccccc2C(=O)O)c1 | -20.0 | 13.3* | -0.1 | -28.8 | 0.0 | -1.4
Cc1ccccc1COc1ccc(/C=N/NC(=O)c2nnn(-c3nonc3N)c2CN2CCC(C)CC2)cc1 | -5.5 | 87.3* | 2.5 | -12.3 | 1.5 | -2.2
COc1cccc(N2CCN(CC(=O)NCc3ccco3)CC2)c1 | x | x | 5.4 | x | x | 1.2
Cc1ccc(-c2cc(C(=O)N/N=C/C=C/c3ccccc3)n[nH]2)s1 | 6.4 | 18.6* | -1.2 | 7.1 | -0.3 | 0.2
